ABHD4 inh: inhibits mouse alpha/beta hydrolase domain 4 | Q8VD66 | purified mABHD4, FP-Rh probe fluorescence polarization | inhibition, % at 8.92 µM | actives 0.54% (n = 370,000) | AID 720543;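 active = inhibition exceeding the mean over every tested compound plus 3 SD, cut at about 30% in these data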;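 note: 0% = plate median of compound wells and 100% = S159A mutant with DMSO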
Target sequence (Q8VD66 whole entry, looked up, the tested form may be a part): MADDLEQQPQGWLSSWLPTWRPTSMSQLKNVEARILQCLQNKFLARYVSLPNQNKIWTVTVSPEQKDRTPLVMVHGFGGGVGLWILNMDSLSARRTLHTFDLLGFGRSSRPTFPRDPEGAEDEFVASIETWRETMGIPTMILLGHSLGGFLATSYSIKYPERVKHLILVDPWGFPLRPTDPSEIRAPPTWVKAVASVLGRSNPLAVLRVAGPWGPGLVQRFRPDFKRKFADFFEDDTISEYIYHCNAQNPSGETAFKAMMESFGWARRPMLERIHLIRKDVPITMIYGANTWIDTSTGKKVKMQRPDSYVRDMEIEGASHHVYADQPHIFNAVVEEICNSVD
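assay system = mABHD4 protein | compound dosing = single nominal dose of 8.92 µM, 0.89% DMSO final | read-out basis = percent inhibition of probe binding, normalized to plate controls | schedule = Enzyme–compound pre-incubation 45 min, then probe 60 min, both 25 °C | detection = fluorescence polarization, excitation 525 nm, emission 598 nm, BODIPY TMR filters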
TCR-CD3 inh: blocks the human TCR-CD3 interaction; TAMRA-labeled TCR probe fluorescence, biochemical; inhibition, % at 9.4 µM; actives 0.37% (n = 360,000); AID 651800; in the data active = inhibition above about 19%;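 note: recombinant mutant TCR 2C K166C tagged with TAMRA read by polarization; 0% = receptor in buffer alone and 100% = receptor with positive control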
HTRA1 inhibitor: blocks human HTRA1 serine peptidase; recombinant HTRA1, FP-rhodamine activity-based probe, fluorescence polarization; inhibition, % at 5.96 µM; actives 0.5% (n = 340,000); in the data active = inhibition above about 36%;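 note: 0% = enzyme with DMSO and 100% = wells lacking enzyme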
PAD4 FP inh: inhibitors of human PAD4. recombinant PAD4, RCA probe fluorescence polarization. inhibition, % at 6.36 µM. actives 0.41% (n = 330,000). AID 485272;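 active = percent inhibition above a cutoff equal to the mean of all tested compounds plus 3 SD, cut at about 15% in these data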;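 note: 0% = PAD4 with RCA probe and DMSO and 100% = probe without PAD4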
SIAE primary: human SIAE inhibition, primary screen; SIAE FP-Rh probe binding, fluorescence polarization; Q9HAT2; inhibition, % at 9.66 µM; actives 0.69% (n = 370,000);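 active = inhibition above a cutoff: mean of compounds within the control limits plus 3 SD of those, cut at about 17% in these data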;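 note: 0% = plate median of compound wells and 100% = probe without SIAE protein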
TDP2 absorb: blocks human TDP2 phosphodiesterase activity. O95551. actives 0.34% (n = 370,000). inhibition, % at 12.8 µM. recombinant TDP2, T5PNP hydrolysis, p-nitrophenol absorbance 415 nm;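 active = inhibition above the mean of all tested compounds plus 3 SD, set per campaign, cut at about 25% in these data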;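 note: 0% = DMSO with enzyme and 100% = buffer with substrate but no TDP2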
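Test system: Human TDP2 enzyme | Reagent: 5 mM T5PNP | Compound dosing: 12.8 µM single point, 1% DMSO | Incubation: Enzyme reaction with compound for 2 h at 37 °C | Technique: p-Nitrophenol epi absorbance | Read-out: % inhibition relative to enzyme-containing and enzyme-free wells | Benchmarks: High control without enzyme, low control DMSO plus TDP2 | Replicates: Singlicate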
TDP2 confirm: human TDP2 inhibition, confirmation. recombinant human TDP2, absorbance read-out. AID 743263. shares compounds with TDP2 absorb. actives 22% (n = 1,100). inhibition, % at 12.8 µM; in the data active = inhibition above about 25%;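 note: 0% = vehicle with enzyme and 100% = no enzyme buffer only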
Active calls of the source: *; / = no result shown. Sampled rows, rich in hits. Any-hit rate of the full collection: about 2%.

SMILES	ABHD4 inh	TCR-CD3 inh	HTRA1 inhibitor	PAD4 FP inh	SIAE primary	TDP2 absorb	TDP2 confirm
Cc1cc(C)cc(Nc2cc(=O)n(C3CCCCC3)c(=O)[nH]2)c1	2	7	-2	3	-5	-6	/
Cn1cccc1CNC(=S)Nc1ccccc1F	-6	-5	3	-3	-1	-10	/
Cc1cc(NC(=O)CSc2nccn2C)n(-c2ccccc2)n1	5	6	6	0	6	26*	1
COCC(C)n1c(C)cc(C(=O)COC(=O)CCc2nc3ccccc3c(=O)[nH]2)c1C (centres undefined)	4	5	-1	-2	3	31*	11
Cc1cc(Cl)c(OCCOCCN2CCC(C)CC2)c(Br)c1	13	0	2	-2	4	7	/
CCc1cc[n+](C2=C([O-])c3ccccc3C(=O)/C2=N\S(=O)(=O)c2cccs2)cc1	29	-7	27	10	-4	41*	40*
COc1cccc(CNC(=O)c2ccc(S(=O)(=O)N3CCOCC3)cc2)c1	-3	0	-3	/	6	-5	/
COc1ccc(-c2ccc(C(c3c(C)[nH][nH]c3=O)c3c(C)[nH][nH]c3=O)o2)c([N+](=O)[O-])c1	11	5	6	/	7	67*	6
CN(CCOc1ccccc1)CC(=O)Nc1cccc(Br)c1	12	-1	-13	2	-3	32*	11
CNC(=O)Cn1nc(C)c(S(=O)(=O)N2CCOCC2)c1C	-2	9	7	4	-7	8	/
NS(=O)(=O)c1cc([N+](=O)[O-])ccc1NCc1cccnc1	2	5	1	1	5	-11	/
C=CCc1cccc2cc(C(=O)NCCOC)c(=O)oc12	9	-9	-2	-1	-6	-8	/
CCOC(=O)C1=c2s/c(=C\c3ccncc3)c(=O)n2C(N)=C(C(=O)OC)C1c1ccncc1 (centres undefined)	-4	1	-4	0	6	3	/
COc1ccc2c(c1O)C(=O)c1ccccc1C2=O	/	/	/	11	/	/	/
COc1cccc(/C=N/NC(=O)c2ccc3nc[nH]c3c2)c1O	7	-19	11	-1	-42	-9	/
CCn1c(=O)n2n(c1=O)[C@H]1C[N+](Cc3ccc4c(c3)OCO4)=C(N)NC1=C(C)C2	1	/	/	/	7	5	/
CCOc1ccc(CN2CCC(C(=O)N3CCN(c4ccccc4F)CC3)CC2)cc1OC	12	4	-4	-2	5	34*	0
COC/C=C/C1=CC2=CC(=O)C(C)(OC(=O)c3cccs3)C(=O)C2=CO1 (centres undefined)	/	/	/	6	/	/	/
O=C(CSc1nnc(-c2ccccc2)o1)NC1CC1	4	-1	1	1	5	15	/
O=C1C(NS(=O)(=O)c2cccs2)=C(N2CCN(Cc3ccccc3)CC2)C(=O)c2ccccc21	22	5	12	-15	8	40*	9
O=C(COC(=O)c1nc(Cl)ccc1Cl)c1ccccc1Cl	-4	0	-4	3	2	29*	0
O=C(NCC(=O)N1CCN(C(=O)c2ccco2)CC1)c1ccc(Br)cc1	4	6	11	2	4	25*	-4
COc1ccc(-c2[nH][nH]c(=O)c2NC(=O)c2ccc(C)cc2)cc1	2	5	/	/	3	25*	30*
CN1C(=O)[C@@](O)(c2cn(C)c3ccccc23)c2cc(F)ccc21	-6	-10	/	/	-3	-16	/
COC1=CC(=O)c2c(ccc3ncnc(N)c23)C1=O	4	1	22	/	2	85*	82*
SMILES	ABHD4 inh	TCR-CD3 inh	HTRA1 inhibitor	PAD4 FP inh	SIAE primary	TDP2 absorb	TDP2 confirm
O=C1CC(Nc2ccccc2)C(=O)N1c1ccc(N2CCOCC2)cc1 (centres undefined)	0	-2	4	1	4	-1	/
CC(C)CC1CC(C)(c2csc(NNC(=O)c3ccccc3)n2)OC1=O (centres undefined)	12	4	-12	-2	11	20	/
Cc1ccc(S(=O)(=O)/N=C2/NC(=O)/C(=C/c3ccccc3)S2)cc1	-41	2	-46	-4	-22	29*	11
CCNc1nc(NC(C)C)nc(N(C#N)C(C)C(=O)N(C)C)n1 (centres undefined)	8	-5	-1	-2	1	-8	/
CC1(C)CC(=O)c2c(O)cc(O)cc2O1	5	2	5	-1	9	-12	/
CC(C)COC(=O)N1CCCCC1c1cc(C(=O)Nc2ccccc2)no1 (centres undefined)	-9	6	/	/	-6	-1	/
CC1(C)NC(=O)N(CC(=O)OCC(=O)N2CCN(S(=O)(=O)c3ccccc3)CC2)C1=O	5	-4	2	/	9	8	/
COC(=O)N/N=C\c1c(C)[nH]n(-c2ccccc2)c1=O	4	-2	0	-13	2	12	/
CCS(=O)(=O)c1nc(S(=O)(=O)c2ccc(C)cc2)c(N2CCN(CCO)CC2)s1	6	-2	3	-2	4	25*	4
O=C(Nc1c(-c2ccccc2)[nH][nH]c1=O)c1cccs1	-2	-3	/	/	-11	42*	15
COc1ccc([C@H]2C[C@@H](O)[C@H](n3cc(C4CC4)nn3)CN2CC2CCCCC2)cc1	-12	-4	-19	/	1	1	/
CN(C)c1cccc2c1c(NS(=O)(=O)c1cn(C)cn1)nn2C	7	-8	2	-2	-6	44*	32*
S=C(N/N=C/c1ccc2c(c1)OCO2)NC1CC2CCC1C2 (centres undefined)	-4	3	/	-1	16	26*	7
Cc1[nH]n(-c2ccccc2)c(=O)c1C(C[N+](=O)[O-])c1ccccc1Cl (centres undefined)	9	12	0	-15	4	3	/
O=C(O)c1ccc(S(=O)(=O)N2CCCCCCC2)cc1	-1	1	1	/	3	5	/
C=CCn1c(=S)[nH]c2sccc2c1=O	-4	9	1	1	-1	60*	2
Cc1cccc(C(C(N)=O)c2ncc(C(F)(F)F)cc2Cl)c1 (centres undefined)	3	7	5	-4	4	9	/
CCCCc1cc(=O)oc2cc(OCc3nn[nH]n3)ccc12	-8	-8	3	4	-1	-8	/
COc1ccc(S[C@]2(C(=O)N3CCOCC3)CC(=O)N(C(=O)c3ccccc3)[C@@H]2c2ccc(OC)cc2)cc1	2	/	/	/	8	-2	/
COC(=O)c1noc(C)c1-c1ccnn1C(=O)c1ccc(C)cc1	3	3	7	-4	1	25*	-3

From PubChem
